Measured values from ChEMBL document CHEMBL3397001, “Metabolic glycoengineering sensitizes drug-resistant pancreatic cancer cells to tyrosine kinase inhibitors erlotinib and gefitinib” (2015).
Active and inactive are the calls of the source.

Experiments:
SW1990 [1] = experiment: Potentiation of erlotinib-induced antiproliferative effect against human SW1990 cells assessed as combination index pre-treated with 12.5 and 25 uM compound for 48 hrs followed by erlotinib exposure for additional after 72 hrs by cell counting method; assay type: functional
How it was run: (§1)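 Cells given sugar analog (0, 25 or 50 μM; 12.5 or 25 μM for the azido analog) plus a concentration range of erlotinib or gefitinib, and growth inhibition measured. Synergy expressed as Combination Index, CI = D1/(Dx)1 + D2/(Dx)2, plotted against percent inhibition. At least 3 biological replicates; mean ± SEM.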

SW1990 [2] = experiment: Inhibition of cell proliferation of human SW1990 cells at <25 uM after 72 hrs by cell counting method
[3] = target: Epidermal growth factor receptor (Homo sapiens) (UniProt P00533); experiment: Increase in sialylation of EGFR in human SW1990 cells after 48 hrs by mass spectrometry based glycosite and glycan analysis method; assay type: cell-based
Epidermal growth factor receptor (Homo sapiens), sequence (P00533 whole entry): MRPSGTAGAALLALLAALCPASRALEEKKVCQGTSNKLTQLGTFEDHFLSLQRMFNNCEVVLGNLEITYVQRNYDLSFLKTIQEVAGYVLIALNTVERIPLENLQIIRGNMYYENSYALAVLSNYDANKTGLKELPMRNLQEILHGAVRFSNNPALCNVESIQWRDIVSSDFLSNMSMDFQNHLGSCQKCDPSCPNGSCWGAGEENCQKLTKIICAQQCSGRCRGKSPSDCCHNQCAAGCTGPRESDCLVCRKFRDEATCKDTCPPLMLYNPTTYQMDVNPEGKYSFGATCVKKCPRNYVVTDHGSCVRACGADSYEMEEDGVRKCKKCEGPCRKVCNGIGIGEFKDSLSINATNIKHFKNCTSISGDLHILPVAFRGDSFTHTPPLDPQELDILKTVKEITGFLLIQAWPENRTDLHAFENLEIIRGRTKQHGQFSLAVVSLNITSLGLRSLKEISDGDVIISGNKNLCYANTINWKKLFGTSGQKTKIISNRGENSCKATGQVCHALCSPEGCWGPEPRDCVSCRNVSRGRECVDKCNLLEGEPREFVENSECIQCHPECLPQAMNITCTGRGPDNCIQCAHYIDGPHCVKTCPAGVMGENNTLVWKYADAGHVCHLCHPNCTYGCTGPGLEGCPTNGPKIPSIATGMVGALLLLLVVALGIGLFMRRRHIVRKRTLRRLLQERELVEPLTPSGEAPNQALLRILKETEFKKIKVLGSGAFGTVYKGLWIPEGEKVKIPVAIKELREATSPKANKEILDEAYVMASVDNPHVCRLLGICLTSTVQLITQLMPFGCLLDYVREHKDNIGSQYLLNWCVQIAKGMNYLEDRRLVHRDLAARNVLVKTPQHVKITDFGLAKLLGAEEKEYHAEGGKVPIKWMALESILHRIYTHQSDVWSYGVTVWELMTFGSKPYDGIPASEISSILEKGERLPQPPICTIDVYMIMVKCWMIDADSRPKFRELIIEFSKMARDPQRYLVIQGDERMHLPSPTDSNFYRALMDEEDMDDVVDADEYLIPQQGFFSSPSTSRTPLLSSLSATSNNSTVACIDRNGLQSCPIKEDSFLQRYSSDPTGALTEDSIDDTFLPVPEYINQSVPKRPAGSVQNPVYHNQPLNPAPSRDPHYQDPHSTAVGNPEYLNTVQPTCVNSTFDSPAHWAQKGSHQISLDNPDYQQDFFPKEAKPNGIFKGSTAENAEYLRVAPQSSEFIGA
How it was run: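 EGFR sialylation in treated cells assessed by mass spectrometry-based glycosite and glycan analysis.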

[4] = target: Epidermal growth factor receptor (Homo sapiens) (UniProt P00533); experiment: Inhibition of Alexa fluor 488-labeled EGFbinding to EGFR in human SW1990 cells assessed as reduction in available surface bound EGFR at 100 uM after 1 hr by flow cytometry; assay type: cell-based
How it was run: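 Intact cells incubated with Alexa Fluor 488-labeled EGF for one hour at room temperature, then surface-bound label read by flow cytometry (saturation binding). At least 3 biological replicates; mean ± SEM.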

[5] = target: Epidermal growth factor receptor (Homo sapiens) (UniProt P00533); experiment: Inhibition of EGFR phosphorylation in human SW1990 cells at 50 and 100 uM by immunofluorescence assay; assay type: cell-based
How it was run: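 Treated cells stimulated with EGF for 2.0 min, fixed, stained with anti-p-EGFR plus FITC-labeled anti-rabbit secondary and DAPI, then imaged by immunofluorescence microscopy.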

[6] = target: Epidermal growth factor receptor (Homo sapiens) (UniProt P00533); experiment: Inhibition of EGFR phosphorylation in human SW1990 cells at 25 to 100 uM by Western blotting method; assay type: cell-based
How it was run: (§2)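 Cells exposed to increasing analog levels; lysates immunoblotted for phospho-EGFR and total EGFR. Significance threshold p < 0.05.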

SW1990 [7] = experiment: Effect on total EGFR levels in human SW1990 cells at 25 to 100 uM by Western blotting method; assay type: functional, cell-based; how it was run: as §2
[8] = target: Epidermal growth factor receptor (Homo sapiens) (UniProt P00533); experiment: Inhibition of EGFR-mediated STAT3 phosphorylation in human SW1990 cells at 25 to 100 uM by Western blotting method; assay type: cell-based
How it was run: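 Cells treated at several analog concentrations; lysates immunoblotted for phospho-STAT3, with band intensity quantified by densitometry. At least 3 biological replicates; mean + SEM; p < 0.05.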

SW1990 [9] = experiment: Inhibition of cell proliferation of human SW1990 cells at 100 to 300 uM after 48 hrs by cell counting method; assay type: functional, cell-based
SW1990 [10] = experiment: Inhibition of cell proliferation of human SW1990 cells at 25 and 50 uM after 48 hrs by cell counting method; assay type: functional, cell-based
SW1990 [11] = experiment: Potentiation of erlotinib-induced antiproliferative effect against human SW1990 cells pre-treated with 50 uM compound for 48 hrs followed by erlotinib exposure for additional after 72 hrs by cell counting method; assay type: functional, cell-based; how it was run: as §1
SW1990 [12] = experiment: Potentiation of gefitinib-induced antiproliferative effect against human SW1990 cells pre-treated with 50 uM compound for 48 hrs […] for additional after 72 hrs by cell counting method; assay type: functional, cell-based; how it was run: as §1
SW1990 [13] = experiment: Potentiation of gefitinib-induced antiproliferative effect against human SW1990 cells assessed as combination index pre-treated with 50 uM compound for 48 hrs […] for additional after 72 hrs by cell counting method; assay type: functional; how it was run: as §1
SW1990 [14] = experiment: Potentiation of erlotinib-induced antiproliferative effect against human SW1990 cells assessed as combination index pre-treated with 50 uM compound for 48 hrs followed by erlotinib exposure for additional after 72 hrs by cell counting method; assay type: functional; how it was run: as §1
SW1990 [15] = experiment: Potentiation of erlotinib-induced antiproliferative effect against human SW1990 cells pre-treated with 25 uM compound for 48 hrs followed by erlotinib exposure for additional after 72 hrs by cell counting method; assay type: functional, cell-based; how it was run: as §1
SW1990 [16] = experiment: Potentiation of gefitinib-induced antiproliferative effect against human SW1990 cells pre-treated with 25 uM compound for 48 hrs […] for additional after 72 hrs by cell counting method; assay type: functional, cell-based; how it was run: as §1

fold change (FC) [3] | inhibition [4] | inhibition [5] | inhibition [6] | inhibition [8] | SMILES | CI (SW1990 [1]) | inhibition (SW1990 [2]) | Activity (SW1990 [7]) | inhibition (SW1990 [9]) | inhibition (SW1990 [10]) | Activity (SW1990 [11]) | Activity (SW1990 [12]) | CI (SW1990 [13]) | CI (SW1990 [14]) | Activity (SW1990 [15]) | Activity (SW1990 [16])
– | – | – | – | – | CCCC(=O)OC1O[C@H](CO)[C@@H](OC(=O)CCC)[C@H](OC(=O)CCC)[C@@H]1NC(=O)CN=[N+]=[N-] (stereo partly specified) | 0.34 | Active | – | – | – | – | – | – | – | – | –
2 | Active | Active | Active | Dose-dependent effect | CCCC(=O)OC1O[C@H](CO)[C@@H](OC(=O)CCC)[C@H](OC(=O)CCC)[C@@H]1NC(C)=O (stereo partly specified) | – | – | inactive | Active | inactive | Active | Active | 0.23 | 0.23 | Active | Active
